From ChEMBL document CHEMBL1143703, “Linear TMC-95-based proteasome inhibitors” (J Med Chem, 2007)
Activity calls are given as the source filed them. The rule behind the calls is not given here. Residues, ends and D or L forms follow the SMILES beside them. *: point of attachment. Boc = CC(C)(C)OC(=O)*; NHBn = c1ccc(CN*)cc1; NHPh = c1ccc(N*)cc1; Bn = c1ccc(C*)cc1

Assays:
Oryctolagus cuniculus [1] = organism: Oryctolagus cuniculus; experiment: Inhibition of post acid activity of rabbit reticulocyte 20S proteasome at 100 uM
Oryctolagus cuniculus [2] = organism: Oryctolagus cuniculus; experiment: Activation of chymotrypsin-like activity of rabbit reticulocyte 20S proteasome relative to control
Oryctolagus cuniculus [3] = organism: Oryctolagus cuniculus; experiment: Activation of trypsin-like activity of rabbit reticulocyte 20S proteasome relative to control
Method in brief: (§1)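 Trypsin-like site: proteasome exposed to 0.1-100 µM compound, fluorogenic substrate hydrolysis read 1 h at 37 °C in pH 7.5 20 mM Tris, 1 mM DTT, 10% glycerol without SDS; 3% DMSO final. Initial rates relative to untreated control: >100% expressed as activation factor, <100% as inhibition; Ki via Vi/V0 = 1/(1+[I]/Ki(app)) or IC50 = Ki(1+[S]/Km).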

[4] = Inhibition of post acid activity of rabbit reticulocyte 20S proteasome; design: species or system Oryctolagus cuniculus
Oryctolagus cuniculus [5] = organism: Oryctolagus cuniculus; experiment: Inhibition of trypsin-like activity of rabbit reticulocyte 20S proteasome at 100 uM; method in brief: as §1
[6] = Inhibition of trypsin-like activity of rabbit reticulocyte 20S proteasome; design: species or system Oryctolagus cuniculus; method in brief: as §1
HeLa [7] = experiment: Cytotoxicity against human HeLa cells by MTT assay; type: functional, cell-based
Huh-7 = experiment: Growth inhibition of human HuH7 cells at 50 uM after 48 hrs by MTT assay; type: functional, cell-based
Method in brief: (§2)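 5 × 10^3 cells grown in triplicate 48 h with or without 50 µM inhibitor. Media: DMEM for HeLa and T-47D; MEM for HEK-293, HuH7 and Hep G2; McCoy for HCT-116; each with 10% FBS, 5% CO2. Survival read by MTT metabolism at 37 °C, relative to DMSO-only control.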

HepG2 = experiment: Growth inhibition of human HepG2 cells at 50 uM after 48 hrs by MTT assay; type: functional, cell-based; method in brief: as §2
T47D = experiment: Growth inhibition of human T47D cells at 50 uM after 48 hrs by MTT assay; type: functional, cell-based; method in brief: as §2
HEK293 = experiment: Cytotoxicity against human HEK293 cells at 50 uM after 48 hrs by MTT assay; type: functional, cell-based; method in brief: as §2
[8] = Inhibition of chymotrypsin-like activity of rabbit reticulocyte 20S proteasome; design: species or system Oryctolagus cuniculus
HeLa [9] = experiment: Cytotoxicity against human HeLa cells at 50 uM after 48 hrs by MTT assay; type: functional, cell-based; method in brief: as §2
HCT-116 = experiment: Growth inhibition of human HCT116 cells at 50 uM after 48 hrs by MTT assay; type: functional, cell-based; method in brief: as §2
[10] = Stability in RPMI medium in presence of 20% fetal calf serum; type: ADME; conditions: cattle, RPMI medium with 20% fetal calf serum
Method in brief: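 Compound incubated up to 2 days at 37 °C in RPMI with 20% fetal calf serum. Stopped with ethanol, centrifuged at 4 °C, supernatant analysed by RP-HPLC. Half-life from linear least-squares fit of log[I] versus time, at least five points.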

Oryctolagus cuniculus [11] = organism: Oryctolagus cuniculus; experiment: Inhibition of chymotrypsin-like activity of rabbit reticulocyte 20S proteasome at 100 uM

CC(C)(C)OC(=O)N[C@@H](Cc1ccc(OCc2ccccc2)cc1)C(=O)N[C@@H](CC(N)=O)C(=O)N[C@@H](Cc1c[nH]c2ccccc12)C(=O)Nc1ccccc1 (Boc-Tyr(Bn)-Asn-Trp-NHPh)
inhibition (Oryctolagus cuniculus [1]): < 20% | Fold change (Oryctolagus cuniculus [2]): 1.5 | Fold change (Oryctolagus cuniculus [3]): 1.6 | Ki [4]: > 100 µM

CC(C)(C)OC(=O)NCCCCNC(=O)[C@H](Cc1c[nH]c2ccccc12)NC(=O)[C@H](CCCCNC(=O)OC(C)(C)C)NC(=O)[C@H](Cc1ccc(OCc2ccccc2)cc1)NC(=O)OC(C)(C)C
inhibition (Oryctolagus cuniculus [1]): < 20% | Fold change (Oryctolagus cuniculus [2]): 1.6 | Fold change (Oryctolagus cuniculus [3]): 1.9 | Ki [4]: > 100 µM

C[C@H](NC(=O)[C@H](Cc1ccc(OCc2ccccc2)cc1)NC(=O)OC(C)(C)C)C(=O)N[C@@H](Cc1c[nH]c2ccccc12)C(=O)Nc1ccc(O)cc1
inhibition (Oryctolagus cuniculus [5]): < 20% | Ki [6]: > 100 µM | IC50 (HeLa [7]): 15 µM | Activity (Huh-7): Active | Activity (HepG2): inactive | Activity (T47D): Active | Activity (HEK293): Active | Ki [8]: 65.7 µM | Activity (HeLa [9]): Active | Ki [4]: 1 µM | Activity (HCT-116): Active

CC(C)(C)OC(=O)NCCCCNC(=O)[C@H](Cc1c[nH]c2ccccc12)NC(=O)[C@H](CC(N)=O)NC(=O)[C@H](Cc1ccc(OCc2ccccc2)cc1)NC(=O)OC(C)(C)C
inhibition (Oryctolagus cuniculus [1]): < 20% | Fold change (Oryctolagus cuniculus [2]): 1.6 | Fold change (Oryctolagus cuniculus [3]): 2.2 | Ki [4]: > 100 µM

CC(C)(C)OC(=O)NCCCC[C@H](NC(=O)[C@H](Cc1ccc(OCc2ccccc2)cc1)NC(=O)OC(C)(C)C)C(=O)N[C@@H](Cc1c[nH]c2ccccc12)C(=O)NCc1ccccc1 (Boc-Tyr(Bn)-Lys(Boc)-Trp-NHBn)
inhibition (Oryctolagus cuniculus [1]): < 20% | Fold change (Oryctolagus cuniculus [2]): 1.3 | Fold change (Oryctolagus cuniculus [3]): 1.8 | Ki [4]: > 100 µM

C[C@H](NC(=O)[C@H](Cc1ccc(OCc2ccccc2)cc1)NC(=O)OC(C)(C)C)C(=O)N[C@@H](Cc1c[nH]c2ccccc12)C(=O)NCCCCNC(=O)OC(C)(C)C
inhibition (Oryctolagus cuniculus [1]): < 20% | Fold change (Oryctolagus cuniculus [2]): 1.5 | Fold change (Oryctolagus cuniculus [3]): 3.2 | Ki [4]: > 100 µM

C[C@H](NC(=O)[C@H](Cc1ccc(OCc2ccccc2)cc1)NC(=O)OC(C)(C)C)C(=O)N[C@@H](Cc1c[nH]c2ccccc12)C(=O)Nc1ccccc1 (Boc-Tyr(Bn)-Ala-Trp-NHPh)
inhibition (Oryctolagus cuniculus [1]): < 20% | Fold change (Oryctolagus cuniculus [2]): 1.4 | Fold change (Oryctolagus cuniculus [3]): 1.6 | Ki [4]: > 100 µM

C[C@H](NC(=O)[C@H](Cc1ccc(OCc2ccccc2)c(I)c1)NC(=O)OC(C)(C)C)C(=O)N[C@@H](Cc1c[nH]c2c(Br)cccc12)C(=O)O
Ki [6]: 3 µM | half-life [10]: 2220 min | Ki [8]: 1.6 µM | Ki [4]: 2.8 µM

CC(C)(C)OC(=O)N[C@@H](Cc1ccc(OCc2ccccc2)cc1)C(=O)N[C@@H](CC(N)=O)C(=O)N[C@@H](Cc1c[nH]c2ccccc12)C(=O)NCc1ccccc1 (Boc-Tyr(Bn)-Asn-Trp-NHBn)
half-life [10]: 390 min | Ki [8]: 59.3 µM | Fold change (Oryctolagus cuniculus [3]): 2.2 | Ki [4]: 84.2 µM

CCOC(=O)[C@H](Cc1c[nH]c2c(Br)cccc12)NC(=O)[C@H](CC(C)C)NC(=O)[C@H](Cc1ccc(OCc2ccccc2)c(I)c1)NC(=O)OC(C)(C)C
inhibition (Oryctolagus cuniculus [5]): < 20% | inhibition (Oryctolagus cuniculus [1]): < 20% | Ki [6]: > 100 µM | inhibition (Oryctolagus cuniculus [11]): < 20% | Ki [8]: > 100 µM | Ki [4]: > 100 µM

CC(C)C[C@H](NC(=O)[C@H](Cc1ccc(OCc2ccccc2)cc1)NC(=O)OC(C)(C)C)C(=O)N[C@@H](Cc1c[nH]c2ccccc12)C(=O)NCc1ccccc1 (Boc-Tyr(Bn)-Leu-Trp-NHBn)
inhibition (Oryctolagus cuniculus [1]): < 20% | Fold change (Oryctolagus cuniculus [2]): 1.3 | Fold change (Oryctolagus cuniculus [3]): 1.9 | Ki [4]: > 100 µM
